What all share (format): functional
The subject of assay [1] is Staphylococcus aureus. The assay is described as follows: Antibacterial activity against Staphylococcus aureus at 50 ug/ml after 24 to 48 hrs by cup-plate method. The note with it: read-out: IZ. The method, boiled down:
(§1)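 Sterile nutrient agar cooled to […] and seeded with 18-24 h sub-cultures, then poured at about 45-50 mL per dish. Wells cut with a 6 mm sterile cork borer and filled with 0.1 mL of each of two test dilutions. Plates incubated inverted at 37 °C for 24–48 h; inhibition zone diameters measured in mm. Streptomycin and procaine penicillin served as standards.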

Assay [2] has as its system Staphylococcus aureus. The assay is described as follows: Antibacterial activity against Staphylococcus aureus at 100 ug/ml after 24 to 48 hrs by cup-plate method. The note with it: read-out: IZ. The method, boiled down: as §1
For assay [3], the system named is Bacillus subtilis. The assay is described as follows: Antibacterial activity against Bacillus subtilis at 50 ug/ml after 24 to 48 hrs by cup-plate method. The note with it: read-out: IZ. An outline of the steps:
as §1

In assay [4] the test system is Bacillus subtilis. Description: Antibacterial activity against Bacillus subtilis at 100 ug/ml after 24 to 48 hrs by cup-plate method. The note with it: read-out: IZ. An outline of the steps: as §1
Assay [5] has as its system Escherichia coli. Description: Antibacterial activity against Escherichia coli at 50 ug/ml after 24 to 48 hrs by cup-plate method. The note with it: read-out: IZ. An outline of the steps: as §1
In assay [6] the test system is Escherichia coli. The assay is described as follows: Antibacterial activity against Escherichia coli at 100 ug/ml after 24 to 48 hrs by cup-plate method. The note with it: read-out: IZ. An outline of the steps:
as §1

Assay [7] concerns Pseudomonas aeruginosa. The assay is described as follows: Antibacterial activity against Pseudomonas aeruginosa at 50 ug/ml after 24 to 48 hrs by cup-plate method. The note with it: read-out: IZ. The method, boiled down:
as §1

Assay [8] deals with Pseudomonas aeruginosa. Description: Antibacterial activity against Pseudomonas aeruginosa at 100 ug/ml after 24 to 48 hrs by cup-plate method. The note with it: read-out: IZ. The method, boiled down:
as §1

Assay [9] concerns Mus musculus. The assay is described as follows: Analgesic activity in albino mouse assessed as paw licking latency at 100 mg/kg after 0.5 hrs by Eddy's hot plate method. The method, boiled down:
(§2)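 Albino mice of either sex, fasted 24 h, 6 per group. Compounds given at 100 mg/kg; control group received 2% acacia suspension, standard group pentazocine 35 mg/kg. Hot plate held at 55 ± 1 °C. Reaction time is the time to lick a hind paw or leap off the plate, recorded at 0, 30, 60, 120 and 240 min after dosing.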
Background: Hot-plate and tail-flick tests time the reaction to a heat stimulus.

The test system of assay [10] is Mus musculus. Description: Analgesic activity in albino mouse assessed as paw licking latency at 100 mg/kg after 1 hr by Eddy's hot plate method. An outline of the steps: as §2
The subject of assay [11] is Mus musculus. The assay is described as follows: Analgesic activity in albino mouse assessed as paw licking latency at 100 mg/kg after 2 hrs by Eddy's hot plate method. The method, boiled down:
as §2

The test system of assay [12] is Mus musculus. Description: Analgesic activity in albino mouse assessed as paw licking latency at 100 mg/kg after 4 hrs by Eddy's hot plate method. An outline of the steps:
as §2

For the compound `S=c1[nH]nc(-c2cccc(-c3cccc(Cl)c3)c2)o1`, the zone of inhibition at 50 µg/mL amounted to 10 mm with Staphylococcus aureus [1], 13 mm in the assay with Bacillus subtilis [3], 11 mm in the assay on Escherichia coli [5] and 9 mm with Pseudomonas aeruginosa [7]. Further, the zone of inhibition at 100 µg/mL turned out to be 11 mm in the assay with Staphylococcus aureus [2], 9 mm in the assay on Bacillus subtilis [4], 16 mm with Escherichia coli [6] and 14 mm in the assay with Pseudomonas aeruginosa [8]. Moreover, the Time is on record as 4.71 s with Mus musculus [9], 4.84 s with Mus musculus [10], 5.01 s in the assay on Mus musculus [11] and 5.08 s with Mus musculus [12].

On to `N#CCCCSc1nnc(-c2cccc(-c3ccccc3F)c2)o1`, for which the zone of inhibition at 50 µg/mL with Staphylococcus aureus [1] stood at 11 mm; in the assay on Bacillus subtilis [3] it was 12 mm; in the assay with Escherichia coli [5], 17 mm; in the assay on Pseudomonas aeruginosa [7] it was 16 mm. The zone of inhibition at 100 µg/mL is 16 mm with Staphylococcus aureus [2], 18 mm with Bacillus subtilis [4], 21 mm in the assay on Escherichia coli [6] and 20 mm in the assay on Pseudomonas aeruginosa [8]. Also, the Time in the assay with Mus musculus [9] was found to be 4.54 s; in the assay with Mus musculus [10], 4.71 s; with Mus musculus [11], 4.92 s; in the assay with Mus musculus [12] it was 4.49 s.

For `N#CCCCSc1nnc(-c2cccc(-c3cccc(Cl)c3)c2)o1`, the zone of inhibition at 50 µg/mL with Staphylococcus aureus [1] came out at 10 mm; in the assay with Bacillus subtilis [3], 8 mm; in the assay with Escherichia coli [5], 10 mm; in the assay on Pseudomonas aeruginosa [7] it was 12 mm. Moreover, the zone of inhibition at 100 µg/mL with Staphylococcus aureus [2] came to 15 mm; with Bacillus subtilis [4], 16 mm; in the assay on Escherichia coli [6], 17 mm; in the assay with Pseudomonas aeruginosa [8], 16 mm. Besides, the Time in the assay with Mus musculus [9] is given as 4.51 s; in the assay on Mus musculus [10], 4.77 s; with Mus musculus [11], 5.12 s; in the assay on Mus musculus [12] it was 4.71 s.

Regarding `COC(=O)CCCSc1nnc(-c2cccc(-c3cc(F)ccc3OC)c2)o1`, the zone of inhibition at 50 µg/mL in the assay on Staphylococcus aureus [1] is 10 mm; in the assay on Bacillus subtilis [3] it was 13 mm; in the assay with Escherichia coli [5], 15 mm; in the assay on Pseudomonas aeruginosa [7], 13 mm. Further, the zone of inhibition at 100 µg/mL in the assay with Staphylococcus aureus [2] came to 16 mm; in the assay with Bacillus subtilis [4] it was 18 mm; in the assay with Escherichia coli [6] it was 18 mm; with Pseudomonas aeruginosa [8], 19 mm. For the same compound, the Time in the assay with Mus musculus [9] is given as 4.75 s; in the assay with Mus musculus [10], 5.11 s; in the assay on Mus musculus [11], 6.01 s; in the assay with Mus musculus [12], 6.01 s.

Regarding `COC(=O)CCCSc1nnc(-c2cccc(-c3ccccc3OC)c2)o1`, the zone of inhibition at 50 µg/mL in the assay on Staphylococcus aureus [1] stood at 9 mm; in the assay with Bacillus subtilis [3] it was 11 mm; with Escherichia coli [5], 7 mm; with Pseudomonas aeruginosa [7], 18 mm. Besides, the zone of inhibition at 100 µg/mL in the assay on Staphylococcus aureus [2] is 14 mm; with Bacillus subtilis [4] it was 15 mm; in the assay with Escherichia coli [6] it was 16 mm; with Pseudomonas aeruginosa [8], 21 mm. The Time turned out to be 5.01 s with Mus musculus [9], 5.21 s in the assay with Mus musculus [10], 6.58 s with Mus musculus [11] and 6.21 s in the assay with Mus musculus [12].

Regarding `COC(=O)CCCSc1nnc(-c2cccc(-c3ccccc3F)c2)o1`, the zone of inhibition at 50 µg/mL in the assay on Staphylococcus aureus [1] came to 15 mm; in the assay on Bacillus subtilis [3] it was 9 mm; in the assay with Escherichia coli [5] it was 9 mm; in the assay on Pseudomonas aeruginosa [7], 13 mm. Further, the zone of inhibition at 100 µg/mL in the assay on Staphylococcus aureus [2] is 17 mm; with Bacillus subtilis [4], 16 mm; in the assay with Escherichia coli [6] it was 16 mm; in the assay with Pseudomonas aeruginosa [8], 21 mm. Further, the Time came out at 4.53 s in the assay with Mus musculus [9], 4.62 s with Mus musculus [10], 4.84 s in the assay on Mus musculus [11] and 4.49 s in the assay with Mus musculus [12].

Consider `COC(=O)CCCSc1nnc(-c2cccc(-c3cccc(Cl)c3)c2)o1`, for which the zone of inhibition at 50 µg/mL in the assay on Staphylococcus aureus [1] was determined as 10 mm; in the assay on Bacillus subtilis [3] it was 11 mm; with Escherichia coli [5], 18 mm; in the assay on Pseudomonas aeruginosa [7], 6 mm. For the same compound, the zone of inhibition at 100 µg/mL in the assay with Staphylococcus aureus [2] was determined as 16 mm; with Bacillus subtilis [4] it was 18 mm; in the assay with Escherichia coli [6], 19 mm; in the assay on Pseudomonas aeruginosa [8] it was 18 mm. The Time was 4.96 s with Mus musculus [9], 5.36 s with Mus musculus [10], 6.58 s with Mus musculus [11] and 5.59 s in the assay on Mus musculus [12].

On to `COc1ccc(F)cc1-c1cccc(-c2nnc(SCCCCF)o2)c1`, for which the zone of inhibition at 50 µg/mL in the assay with Staphylococcus aureus [1] stood at 12 mm; with Bacillus subtilis [3], 10 mm; in the assay with Escherichia coli [5], 12 mm; with Pseudomonas aeruginosa [7], 7 mm. The zone of inhibition at 100 µg/mL in the assay with Staphylococcus aureus [2] turned out to be 15 mm; with Bacillus subtilis [4] it was 17 mm; in the assay on Escherichia coli [6], 19 mm; in the assay on Pseudomonas aeruginosa [8], 15 mm. Moreover, the Time with Mus musculus [9] is reported as 4.35 s; in the assay on Mus musculus [10], 4.48 s; in the assay with Mus musculus [11], 4.72 s; in the assay on Mus musculus [12], 4.55 s.

With `COc1ccccc1-c1cccc(-c2nnc(SCCCCF)o2)c1`, the zone of inhibition at 50 µg/mL in the assay on Staphylococcus aureus [1] stood at 15 mm; with Bacillus subtilis [3] it was 15 mm; in the assay on Escherichia coli [5] it was 12 mm; in the assay with Pseudomonas aeruginosa [7], 6 mm. Besides, the zone of inhibition at 100 µg/mL amounted to 21 mm in the assay with Staphylococcus aureus [2], 20 mm in the assay on Bacillus subtilis [4], 16 mm in the assay on Escherichia coli [6] and 15 mm in the assay on Pseudomonas aeruginosa [8]. Further, the Time in the assay with Mus musculus [9] turned out to be 4.9 s; in the assay with Mus musculus [10] it was 5.01 s; in the assay on Mus musculus [11], 6.17 s; in the assay on Mus musculus [12] it was 6.01 s.

As to `FCCCCSc1nnc(-c2cccc(-c3ccccc3F)c2)o1`, the zone of inhibition at 50 µg/mL with Staphylococcus aureus [1] is 13 mm; in the assay with Bacillus subtilis [3] it was 20 mm; in the assay on Escherichia coli [5], 13 mm; in the assay with Pseudomonas aeruginosa [7] it was 17 mm. Further, the zone of inhibition at 100 µg/mL was 20 mm with Staphylococcus aureus [2], 22 mm in the assay on Bacillus subtilis [4], 19 mm with Escherichia coli [6] and 18 mm in the assay with Pseudomonas aeruginosa [8]. The Time was determined as 4.62 s in the assay on Mus musculus [9], 4.69 s in the assay with Mus musculus [10], 4.87 s in the assay on Mus musculus [11] and 4.47 s in the assay with Mus musculus [12].

Consider `FCCCCSc1nnc(-c2cccc(-c3cccc(Cl)c3)c2)o1`, for which the zone of inhibition at 50 µg/mL in the assay on Staphylococcus aureus [1] is 5 mm; in the assay on Bacillus subtilis [3], 15 mm; with Escherichia coli [5] it was 12 mm; in the assay on Pseudomonas aeruginosa [7] it was 15 mm. Besides, the zone of inhibition at 100 µg/mL in the assay on Staphylococcus aureus [2] amounted to 12 mm; in the assay on Bacillus subtilis [4] it was 20 mm; in the assay with Escherichia coli [6] it was 15 mm; with Pseudomonas aeruginosa [8] it was 20 mm. The Time is 5.56 s in the assay with Mus musculus [9], 5.79 s with Mus musculus [10], 8.35 s in the assay on Mus musculus [11] and 6.44 s with Mus musculus [12].

For the compound `COc1ccc(F)cc1-c1cccc(-c2nnc(SCCCC#N)o2)c1`, the zone of inhibition at 50 µg/mL worked out at 7 mm with Staphylococcus aureus [1], 7 mm in the assay on Bacillus subtilis [3], 10 mm with Escherichia coli [5] and 15 mm in the assay with Pseudomonas aeruginosa [7]. The zone of inhibition at 100 µg/mL in the assay with Staphylococcus aureus [2] stood at 13 mm; in the assay with Bacillus subtilis [4], 18 mm; with Escherichia coli [6], 18 mm; in the assay on Pseudomonas aeruginosa [8], 18 mm. Further, the Time is 4.92 s in the assay with Mus musculus [9], 4.86 s in the assay with Mus musculus [10], 4.99 s with Mus musculus [11] and 4.74 s with Mus musculus [12].

With `COc1ccccc1-c1cccc(-c2nnc(SCCCC#N)o2)c1`, the zone of inhibition at 50 µg/mL amounted to 12 mm in the assay with Staphylococcus aureus [1], 17 mm in the assay on Bacillus subtilis [3], 10 mm in the assay with Escherichia coli [5] and 9 mm in the assay on Pseudomonas aeruginosa [7]. Also, the zone of inhibition at 100 µg/mL in the assay on Staphylococcus aureus [2] was 18 mm; with Bacillus subtilis [4] it was 20 mm; in the assay on Escherichia coli [6], 20 mm; in the assay on Pseudomonas aeruginosa [8], 20 mm. Further, the Time with Mus musculus [9] is 5.25 s; in the assay with Mus musculus [10], 5.4 s; in the assay with Mus musculus [11] it was 6.57 s; in the assay on Mus musculus [12], 5.59 s.

As for `CN[C@@H]1[C@H](O[C@H]2[C@H](O[C@H]3[C@H](O)[C@@H](O)[C@H](N=C(N)N)[C@@H](O)[C@@H]3N=C(N)N)O[C@@H](C)[C@]2(O)C=O)O[C@@H](CO)[C@H](O)[C@H]1O` [STREPTOMYCIN], the zone of inhibition at 50 µg/mL with Escherichia coli [5] and in the assay with Pseudomonas aeruginosa [7] was 21 mm each time. For the same compound, the zone of inhibition at 100 µg/mL with Escherichia coli [6] and with Pseudomonas aeruginosa [8] was 25 mm throughout.

The values are drawn from ChEMBL document CHEMBL1250505, “Synthesis and biological property of some novel 1,3,4-oxadiazoles” (2010).
